# Compounds with a hit are over-represented: about 3.8% of the library has one in this group of screens.
# XiGFP reactiv – activators of inactive X chromosome reactivation, primary screen, imaging, XiGFP fibroblasts, GFP high-content imaging, set 2; XiGFP mouse fibroblasts, % GFP-positive cells imaging, 3 d; cells co-treated with 5-aza-dC sensitizer; scaled so ellipticine positive control = 100%; activation, % at 7.58 µM; 360,000 compounds, 0.055% hits; AID 743238, 2013;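 active means mean normalized replicate activation at least 10% and every replicate at or above 10%; inconclusive means only one of the two criteria met; inactive means mean below 10% and not all replicates reach 10%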;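 further: 0% = median of on-plate neutral control wells and 100% = ellipticine 6 µM median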
#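 System: 68-5-11 XiGFP fibroblast line | Buffer or medium: DMEM containing 5-aza-dC | Compound: Single point | Times: Compounds 3 days, fix/stain 15 min at room temperature | Benchmarks: Positive control ellipticine, 6 µM final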
# ARNT-TACC3 inh – disruptors of ARNT/TACC3 protein interaction, primary screen, biochemical, AlphaScreen, single concentration; AlphaScreen His-ARNT PAS-B/GST-TACC3 binding, luminescence; TACC3 fragment carries E629A point mutation; inhibition, % at 9.99 µM; 390,000 compounds, 0.66% hits; AID 623870, 2012;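 active means mean inhibition of replicates at least 50% and at least half of replicates each reaching 50%; inconclusive means half or more replicates reach 50% but mean below 50%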;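 further: 0% = complete ARNT plus TACC3 wells and 100% = ARNT alone without TACC3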
# FN deposition inh – inhibitors of fibronectin matrix deposition, primary screen, AH1F cells, Alexa488-fibronectin fluorescence, plate reader; AH1F fibroblasts, overnight; inhibition, % at 12.6 µM; 350,000 compounds, 0.086% hits;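 active means mean inhibition across replicates of 30% or more, regardless of how many single replicates reach that level; inconclusive means mean under 30% yet at least half of replicates reach 30%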;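 further: positive control wells lacked labelled fibronectin entirely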
#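 Assay system: AH1F fibroblasts / Quantity: 10000 cells per well / Medium: DMEM plus 2% serum, read in PBS / Reagent: labelled fibronectin 24 nM / Dosing: single dose, pinned / Times: 1 h cell attachment, overnight exposure to compound and label / Signal: fluorescence, ex 485 nm, em 525 nm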
# SIRT5 inh – SIRT5 desuccinylase inhibitors, primary screen, biochemical, fluorescence imaging, single point, set 5; NAD-dependent protein deacylase sirtuin-5, mitochondrial (Homo sapiens), Q9NXA8; Purified SirT5, succinyl-peptide AMC, trypsin-coupled fluorescence; inhibition, % at 15 µM; 330,000 compounds, 1.1% hits; AID 652115, 2013; in the data active means inhibition above about 15%; inconclusive means no clear call, values can overlap the other calls
# Target sequence (Q9NXA8 whole entry, looked up): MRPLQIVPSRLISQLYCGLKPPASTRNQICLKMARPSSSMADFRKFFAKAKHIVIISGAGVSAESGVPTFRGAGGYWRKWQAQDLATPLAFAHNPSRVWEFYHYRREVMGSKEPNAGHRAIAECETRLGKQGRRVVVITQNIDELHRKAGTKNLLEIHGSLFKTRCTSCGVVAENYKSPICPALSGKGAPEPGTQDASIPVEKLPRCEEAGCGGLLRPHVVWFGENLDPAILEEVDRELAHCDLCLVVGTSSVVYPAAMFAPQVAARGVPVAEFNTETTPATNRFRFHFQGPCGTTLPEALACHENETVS
# DENV2 CPE – inhibitors of DENV2 cytopathic effect, primary screen, cell-based, plate reader, single concentration; CPE inhibition, % at 9.99 µM; 350,000 compounds, 1.7% hits; DENV2-infected cells, cytopathic effect rescue; in the data active means CPE inhibition above about 20%, passing the limit was not always enough; inconclusive means no clear call, values can overlap the other calls; tested in BHK-21 cells;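 further: 0% = median of neutral control wells and 100% = median of positive control wells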
# FGF22 binding – binders of human FGF22 protein, primary screen, FGF22 synaptogenesis inhibitor project, biophysical, thermal shift, single point; Fibroblast growth factor 22 (Homo sapiens), Q9HCT0; recombinant FGF22 thermal shift, SYPRO orange fluorescence; percent of sucrose octasulfate shift, DMSO zero; activity (Tm shift, normalised), % at 9.99 µM; 340,000 compounds, 1.5% hits;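 active means mean Tm shift, scaled 0 neutral to 100 positive control, at about 1.3% or above, every replicate too, limit read from the data; inconclusive means no clear call, values can overlap the other calls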
# Target sequence (Q9HCT0 whole entry, looked up): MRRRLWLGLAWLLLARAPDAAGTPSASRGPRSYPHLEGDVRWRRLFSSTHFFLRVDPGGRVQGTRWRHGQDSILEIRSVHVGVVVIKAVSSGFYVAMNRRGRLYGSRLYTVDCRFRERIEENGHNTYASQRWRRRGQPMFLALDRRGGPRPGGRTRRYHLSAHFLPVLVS
# An asterisk follows results filed as active; ? = inconclusive; · = no result given.
SMILES,XiGFP reactiv,ARNT-TACC3 inh,FN deposition inh,SIRT5 inh,DENV2 CPE,FGF22 binding
C[C@H]1CN([C@@H](C)CO)C(=O)c2cc(NS(=O)(=O)c3ccccc3)ccc2O[C@H]1CN(C)CC1CCCCC1,0,-8,·,15,0,0
CC1=NOC(=O)/C1=C\c1ccc(-c2ccc(Cl)c(C(=O)O)c2)o1,0,-3,1,22*,1,0
C#CCOCCOCCOCCNc1nc(N2CCOCC2)nc(N2CCN(C(=O)[C@H](CCCN=C(N)N)n3cc(C(N)[C@@H](C)CC)nn3)CC2)n1 (some centres not stated),0,11,3,·,119*,15*
CCc1cnc(N2[C@@H](C#N)[C@@H](c3ccccc3C3=CCCC3)[C@@H]2CO)s1,0,·,-20,-2,20*,0
CCCOc1ccc(-c2nn(-c3ccccc3)cc2/C=C2\SC(N)=NC2=O)cc1C,0,·,2,-1,12,1
CC(C)c1ccc(NC(=O)Nc2nc(C(N)c3ccccc3Cl)cs2)cc1 (configuration not stated),1,·,-3,·,23*,1
COCC#Cc1ccc2c(c1)O[C@H](CN(C)CC1CCCC1)[C@@H](C)CN([C@H](C)CO)S2(=O)=O,1,1,-5,9,0,0
CC1CCC2C(=O)N(c3ccc(C(=O)Oc4cccc5cccnc45)cc3)C(=O)C2C1 (configuration not stated),·,49*,5,·,·,·
O=C(O)c1cccc(N2C(=O)/C(=C/c3ccc(SCc4ccc(Cl)cc4)o3)SC2=S)c1,0,-1,-9,21*,-3,·
Cn1c(CNC(=O)c2ccco2)nnc1SCC(=O)Nc1cccc(F)c1,·,-10,7,-4,3,0
O=S(=O)(c1cccs1)N1CCCCN2[C@@H](CO)[C@@H](c3ccc(C4=CCCCC4)cc3)[C@@H]2C1,·,3,·,-2,-8,-1
C[C@@H]1CCCCO[C@H](CN(C)Cc2ccc(C(F)(F)F)cc2)[C@H](C)CN([C@H](C)CO)C(=O)c2cc(NC(=O)Nc3ccccc3)ccc2O1,0,-13,15,·,-1,-1
CCOC(=O)c1c2c(n(C)c1C)C(=O)C(=O)c1ccc(Br)cc1-2,·,2,8,·,·,·
COc1ccc(NC(=O)N[C@H]2CC[C@@H](CCNS(=O)(=O)c3ccccc3F)O[C@@H]2CO)cc1,0,0,-7,-3,-3,0
Cc1ccc(-c2cnc3c(c2)C(=O)N([C@@H](C)CO)C[C@H](C)[C@H](CN(C)C)O3)cc1,0,-8,3,16*,-2,0
Cc1ccc(-c2nc3c(Cl)cc(C(F)(F)F)cn3c2Cc2ccccc2)cc1,0,·,-2,15*,-4,0
CC(C)(C)C(O)CN1CCCC1 (configuration not stated),0,-7,4,1,-1,44*
CC(=O)Nc1ccc(NC(=O)c2ccccc2CCc2ccccc2)cc1,0,-2,-9,-5,1,44*
O=[N+]([O-])c1cc(Cl)cc(/C=N/NC(=S)Nc2ccc(S(=O)(=O)N3CCOCC3)cc2)c1O,0,70*,5,7,-4,0
O=C(C1CCOCC1)N1CC(=O)N2[C@H](C1)[C@H](c1ccc(/C=C/c3ccccc3)cc1)[C@@H]2CO,0,·,0,-4,-6,0
C[C@@H]1CN([C@@H](C)CO)C(=O)c2c(c3ccccc3n2C)-c2ccccc2CO[C@H]1CN(C)C(=O)Nc1cccc(Cl)c1Cl,0,·,17,-5,40*,-1
C/C=C/c1ccc(OCC(=O)Nc2ccc(C(N)=O)cc2)c(OC)c1,0,0,-4,-5,6,44*
CC(=O)N1N=C(N)SC12CCCC2,0,3,5,20*,1,0
COc1ccc(S(=O)(=O)Nc2ccc3c(c2)C(=O)N([C@H](C)CO)C[C@H](C)[C@@H](CN(C)Cc2ccc(C(F)(F)F)cc2)O3)cc1,-1,-1,·,6,-6,0
CC(C(=O)NC1C(=O)N2C(C(=O)O)=C(CSc3nnnn3C)CSC12)n1cc(Cl)cn1 (configuration not stated),0,0,10,1,-1,43*
SMILES,XiGFP reactiv,ARNT-TACC3 inh,FN deposition inh,SIRT5 inh,DENV2 CPE,FGF22 binding
COc1ccc(NC(=O)Nc2ccc3c(c2)CC(=O)N([C@H](C)CO)C[C@@H](C)[C@@H](CN(C)C(=O)Nc2c(C)noc2C)O3)cc1,0,·,·,·,-1,0
C[C@@H]1CN([C@@H](C)CO)C(=O)c2cc(NC(=O)c3ccncc3)ccc2O[C@H]1CN(C)C(=O)Nc1ccccc1,0,8,·,-1,6,0
CC(=O)N[C@@H]1C[C@@H]2O[C@H](CO)CC[C@@H]2O[C@@H]1CCc1ccc(C#CC2(O)CCCC2)cc1,·,·,·,0,21*,·
Nc1ccc2nc(-c3cccc(-c4nc5ccc(N)cc5[nH]4)c3)[nH]c2c1,0,-33,-24,17*,-4,0
CN1CCN(C(=O)C[C@H]2CC[C@H]3[C@@H](COC[C@H](O)CN3C(=O)Nc3ccc(F)cc3)O2)CC1,0,-4,-6,-2,-1,0
O=C(NCc1ccc(F)cc1)Nc1cccc(Cl)c1,0,·,-12,1,2,44*
O=C(O)c1cccc(NC2=C(Cl)C(=O)c3ccccc3C2=O)c1,2,16,11,112*,10,0

# Screens as filed in PubChem.
